# According to ChEMBL document CHEMBL4049424, “Hydroxypyridinone and 5-Aminolaevulinic Acid Conjugates for Photodynamic Therapy” (J Med Chem, 2017):
# Test system: not listed separately
# Experiment: Drug metabolism in human doxorubicin resistant MCF7/R cells assessed as formation of protoporphyrin 9 after 6 hrs by fluorescence spectrometer
# Format: ADME, cell-based
# Settings: mcf7r
# Procedure, shortened: (§1)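 MCF-7R monolayers exposed 6 h at 37 °C to ALA, conjugates or ALA hexyl/octyl esters at 1–100 μM in serum-free medium. PpIX emission at 635 nm (405 nm excitation; spectra 600–750 nm) read in wells. Untreated controls subtracted; mean of triplicates in arbitrary units.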
row,SMILES,Drug metabolism
1,CCc1c(O)c(=O)ccn1CCCCOC(=O)CCC(=O)CN.Cl,Dose-dependent effect

# Test system: not listed separately
# Experiment: Drug metabolism in human KB cells assessed as protoporphyrin 9 formation at 500 uM preincubated for 1 hr at 4 degC followed by compound washout and subsequent incubation for 4 hrs at 37 degC by fluorescence spectrometer
# Format: ADME, cell-based
# Settings: not given
# Procedure, shortened: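 KB cells exposed 1 h to 500 μM prodrug in clear medium at either 4 °C or 37 °C, plates foil-wrapped. Compound then removed, PBS rinse, fresh medium, both plates 4 h at 37 °C. PpIX read in wells at 405/635 nm after subtracting untreated wells.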
row,SMILES,Drug metabolism
1,CCc1c(O)c(=O)ccn1CCCCOC(=O)CCC(=O)CN.Cl,Metabolite_Detected

# Test system: KB
# Experiment: Phototoxicity in human KB cells assessed as reduction in cell viability preincubated for 4 hrs followed by irradiation with blue light at 2.5 J/cm2 and subsequent incubation for 18 hrs measured after 24 hrs post treatment by MTT assay
# Format: functional
# Settings: not given
# Procedure, shortened: (§2)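 Cells seeded ~5 × 10^4 per well, grown 48 h, washed with PBS, then 4 h with compound (five concentrations within 1–100 μM, triplicate, three untreated control wells per plate). Irradiated with blue light, peak ~420 nm, 2.5 J/cm². Medium replaced, cells kept a further 18 h. MTT read at A570 24 h after treatment; survival expressed as percentage of control. LD50 taken from two sets of experiments.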
row,SMILES,Activity
1,CNC(=O)c1c(O)c(=O)ccn1CCCCCCOC(=O)CCC(=O)CN.Cl,Dose-dependent effect
2,CC(O)c1c(O)c(=O)ccn1CCCCCCOC(=O)CCC(=O)CN.Cl (centres undefined),Dose-dependent effect
3,CCc1c(O)c(=O)ccn1CCCCOC(=O)CCC(=O)CN.Cl,Dose-dependent effect
4,CCc1c(O)c(=O)ccn1CCOC(=O)CCC(=O)CN.Cl,Dose-dependent effect

# Same assay, conditions: light or radiation study, read-out: LD50 (the source's name)
row,SMILES,CC50
1,CNC(=O)c1c(O)c(=O)ccn1CCCCCCOC(=O)CCC(=O)CN.Cl,108 µM
2,CC(O)c1c(O)c(=O)ccn1CCCCCCOC(=O)CCC(=O)CN.Cl (centres undefined),24.1 µM
3,CCc1c(O)c(=O)ccn1CCCCOC(=O)CCC(=O)CN.Cl,65.1 µM
4,CCc1c(O)c(=O)ccn1CCOC(=O)CCC(=O)CN.Cl,115 µM

# Test system: MCF7
# Experiment: Phototoxicity in human MCF7 cells assessed as reduction in cell viability preincubated for 4 hrs followed by irradiation with blue light at 2.5 J/cm2 and subsequent incubation for 18 hrs measured after 24 hrs post treatment by MTT assay
# Format: functional
# Settings: not given
# Procedure, shortened: as §2
row,SMILES,Activity
1,CNC(=O)c1c(O)c(=O)ccn1CCCCCCOC(=O)CCC(=O)CN.Cl,Dose-dependent effect
2,CC(O)c1c(O)c(=O)ccn1CCCCCCOC(=O)CCC(=O)CN.Cl (centres undefined),Dose-dependent effect
3,CCc1c(O)c(=O)ccn1CCCCOC(=O)CCC(=O)CN.Cl,Dose-dependent effect
4,CCc1c(O)c(=O)ccn1CCOC(=O)CCC(=O)CN.Cl,Dose-dependent effect

# Same assay, conditions: MCF7, light or radiation study, read-out: LD50 (the source's name)
row,SMILES,CC50
1,CNC(=O)c1c(O)c(=O)ccn1CCCCCCOC(=O)CCC(=O)CN.Cl,113 µM
2,CC(O)c1c(O)c(=O)ccn1CCCCCCOC(=O)CCC(=O)CN.Cl (centres undefined),16.6 µM
3,CCc1c(O)c(=O)ccn1CCCCOC(=O)CCC(=O)CN.Cl,76.5 µM
4,CCc1c(O)c(=O)ccn1CCOC(=O)CCC(=O)CN.Cl,124 µM

# Test system: MCF7R
# Experiment: Phototoxicity in human doxorubicin resistant MCF7/R cells assessed as reduction in cell viability preincubated for 4 hrs followed by irradiation with blue light at 2.5 J/cm2 and subsequent incubation for 18 hrs measured after 24 hrs post treatment by MTT assay
# Format: functional
# Settings: not given
# Procedure, shortened: as §2
row,SMILES,Activity
1,CNC(=O)c1c(O)c(=O)ccn1CCCCCCOC(=O)CCC(=O)CN.Cl,Dose-dependent effect
2,CC(O)c1c(O)c(=O)ccn1CCCCCCOC(=O)CCC(=O)CN.Cl (centres undefined),Dose-dependent effect
3,CCc1c(O)c(=O)ccn1CCCCOC(=O)CCC(=O)CN.Cl,Dose-dependent effect
4,CCc1c(O)c(=O)ccn1CCOC(=O)CCC(=O)CN.Cl,Dose-dependent effect

# Same assay, conditions: light or radiation study, read-out: LD50 (the source's name)
row,SMILES,CC50
1,CNC(=O)c1c(O)c(=O)ccn1CCCCCCOC(=O)CCC(=O)CN.Cl,104 µM
2,CC(O)c1c(O)c(=O)ccn1CCCCCCOC(=O)CCC(=O)CN.Cl (centres undefined),8.4 µM
3,CCc1c(O)c(=O)ccn1CCCCOC(=O)CCC(=O)CN.Cl,61.2 µM
4,CCc1c(O)c(=O)ccn1CCOC(=O)CCC(=O)CN.Cl,122 µM

# Test system: KB
# Experiment: Dark toxicity against human KB cells at 200 uM preincubated for 4 hrs followed by compound washout measured after 24 hrs by MTT assay
# Format: cell-based
# Settings: not given
# Procedure, shortened: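 Dark toxicity in KB cells: 200 μM compound for 4 h with no light, removed, cells kept 24 h. Viability by MTT (2 h, A570 after DMSO solubilisation), given as % of untreated controls. Triplicate.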
row,SMILES,Activity
1,CNC(=O)c1c(O)c(=O)ccn1CCCCCCOC(=O)CCC(=O)CN.Cl,Non-Toxic
2,CC(O)c1c(O)c(=O)ccn1CCCCCCOC(=O)CCC(=O)CN.Cl (centres undefined),Non-Toxic
3,CCc1c(O)c(=O)ccn1CCCCOC(=O)CCC(=O)CN.Cl,Non-Toxic
4,CCc1c(O)c(=O)ccn1CCOC(=O)CCC(=O)CN.Cl,Non-Toxic

# Test system: not listed separately
# Experiment: Dark toxicity against human KB cells assessed as cell survival at 100 uM after 4 hrs by MTT assay
# Format: cell-based
# Settings: read-out: Survival
# Procedure, shortened: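 Cells seeded ~5 × 10^4 per well, grown 48 h, washed with PBS, then exposed to compound in medium for 4 h without irradiation. Incubation then continued for 24 h after prodrug removal. Viability by MTT (1 mg/mL, 2 h), formazan dissolved in DMSO, A570, expressed as percentage of untreated control wells on the same plate. Triplicate.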
row,SMILES,"viability at 4 h, 100 µM"
1,CCCCCCCCOC(=O)CCC(=O)CN,14%

# Test system: not listed separately
# Experiment: Drug metabolism in human KB cells assessed as formation of protoporphyrin 9 preincubated for 2 hrs followed by compound washout measured after 24 hrs by HPLC-based fluorescence analysis
# Format: ADME, cell-based
# Settings: not given
# Procedure, shortened: (§3)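 Cells given ALA or conjugate for 2 h at 37 °C, then fresh medium without compound. At 24 h, lysed in CelLytic (15 min, room temperature), scraped and spun 1800g for 10 min. Supernatant PpIX read by fluorescence at 405/635 nm and normalised per mg protein (BCA). Untreated blanks subtracted.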
row,SMILES,Drug metabolism
1,CC(O)c1c(O)c(=O)ccn1CCCCCCOC(=O)CCC(=O)CN.Cl (centres undefined),Metabolite_Detected

# Test system: not listed separately
# Experiment: Drug metabolism in human doxorubicin resistant MCF7/R cells assessed as formation of protoporphyrin 9 preincubated for 2 hrs followed by compound washout measured after 24 hrs by HPLC-based fluorescence analysis
# Format: ADME, cell-based
# Settings: mcf7r
# Procedure, shortened: as §3
row,SMILES,Drug metabolism
1,CC(O)c1c(O)c(=O)ccn1CCCCCCOC(=O)CCC(=O)CN.Cl (centres undefined),Metabolite_Detected

# Test system: not listed separately
# Experiment: Drug metabolism in human MCF7 cells assessed as formation of protoporphyrin 9 preincubated for 2 hrs followed by compound washout measured after 24 hrs by HPLC-based fluorescence analysis
# Format: ADME, cell-based
# Settings: mcf7, 24 h
# Procedure, shortened: as §3
row,SMILES,Drug metabolism
1,CCc1c(O)c(=O)ccn1CCCCOC(=O)CCC(=O)CN.Cl,Metabolite_Detected
2,CCc1c(O)c(=O)ccn1CCOC(=O)CCC(=O)CN.Cl,Metabolite_Detected

# Test system: not listed separately
# Experiment: Drug metabolism in human doxorubicin resistant MCF7/R cells assessed as formation of protoporphyrin 9 at 1 to 100 uM after 6 hrs by fluorescence spectrometer
# Format: ADME, cell-based
# Settings: mcf7r
# Procedure, shortened: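 Cells seeded ~5 × 10^4 per well and grown 48 h, washed with PBS. Then 6 h at 37 °C with 1–100 μM prodrug in serum-free medium. PpIX fluorescence read with excitation 405 nm and emission 635 nm (scan 600–750 nm, 515 nm long-pass filter). Values are mean intensity in arbitrary units after subtracting no-prodrug control wells. Triplicate.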
SMILES,Drug metabolism,Flu intensity
CNC(=O)c1c(O)c(=O)ccn1CCCCCCOC(=O)CCC(=O)CN.Cl,Metabolite_Notdetected,–
CCc1c(O)c(=O)ccn1CCCCOC(=O)CCC(=O)CN.Cl,–,2 to 25 a.u.

# Test system: not listed separately
# Experiment: Drug metabolism in human doxorubicin resistant MCF7/R cells assessed as formation of protoporphyrin 9 at 100 uM after 6 hrs by fluorescence spectrometer
# Format: ADME, cell-based
# Settings: mcf7r
# Procedure, shortened: as §1
row,SMILES,Drug metabolism
1,CCc1c(O)c(=O)ccn1CCOC(=O)CCC(=O)CN.Cl,Metabolite_Notdetected

# Test system: not listed separately
# Experiment: Drug metabolism in human doxorubicin resistant MCF7/R cells assessed as formation of protoporphyrin 9 at 1 to 100 uM after 6 hrs by fluorescence spectrometer relative to ALA
# Format: ADME, cell-based
# Settings: mcf7r
# Procedure, shortened: as §1
row,SMILES,fold change (FC)
1,CC(O)c1c(O)c(=O)ccn1CCCCCCOC(=O)CCC(=O)CN.Cl (centres undefined),> 10

# Test system: KB
# Experiment: Dark toxicity against human KB cells assessed as cell survival at 100 uM after 24 hrs by MTT assay
# Format: cell-based
# Settings: not given
row,SMILES,Activity
1,CNC(=O)c1c(O)c(=O)ccn1CCCCCCOC(=O)CCC(=O)CN.Cl,Non-Toxic
2,CC(O)c1c(O)c(=O)ccn1CCCCCCOC(=O)CCC(=O)CN.Cl (centres undefined),Non-Toxic
3,CCc1c(O)c(=O)ccn1CCCCOC(=O)CCC(=O)CN.Cl,Non-Toxic
4,CCc1c(O)c(=O)ccn1CCOC(=O)CCC(=O)CN.Cl,Non-Toxic

# Test system: KB
# Experiment: Dark toxicity against human KB cells preincubated for 4 hrs followed by compound washout measured after 24 hrs by MTT assay
# Format: cell-based
# Settings: not given
# Procedure, shortened: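 KB cells seeded ~5×10^4/well, grown 48 h, PBS-washed, then exposed to compound for 4 h without irradiation. Medium replaced and cells kept a further ~24 h. Survival by MTT (1 mg/mL in EMEM, 2 h), formazan dissolved in DMSO, A570, expressed as % of untreated control wells. Triplicate wells.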
row,SMILES,Activity
1,CCCCCCCCOC(=O)CCC(=O)CN,Toxic
